Data reported in BindingDB's records for doi:10.1021/acs.jnatprod.7b00271 (University of Eastern Piedmont, 2017).
Each block holds one compound with its values, some of them ahead of it.

Assays:
[1] = biological target: T1, Nuclear factor erythroid 2-related factor 2 (Homo sapiens, UniProt Q16236); assay: Activation of Nrf2 (unknown origin) expressed in human HaCaT-ARE-luc cells after 6 hrs by luciferase reporter gene assay
T1 sequence (Q16236 whole entry): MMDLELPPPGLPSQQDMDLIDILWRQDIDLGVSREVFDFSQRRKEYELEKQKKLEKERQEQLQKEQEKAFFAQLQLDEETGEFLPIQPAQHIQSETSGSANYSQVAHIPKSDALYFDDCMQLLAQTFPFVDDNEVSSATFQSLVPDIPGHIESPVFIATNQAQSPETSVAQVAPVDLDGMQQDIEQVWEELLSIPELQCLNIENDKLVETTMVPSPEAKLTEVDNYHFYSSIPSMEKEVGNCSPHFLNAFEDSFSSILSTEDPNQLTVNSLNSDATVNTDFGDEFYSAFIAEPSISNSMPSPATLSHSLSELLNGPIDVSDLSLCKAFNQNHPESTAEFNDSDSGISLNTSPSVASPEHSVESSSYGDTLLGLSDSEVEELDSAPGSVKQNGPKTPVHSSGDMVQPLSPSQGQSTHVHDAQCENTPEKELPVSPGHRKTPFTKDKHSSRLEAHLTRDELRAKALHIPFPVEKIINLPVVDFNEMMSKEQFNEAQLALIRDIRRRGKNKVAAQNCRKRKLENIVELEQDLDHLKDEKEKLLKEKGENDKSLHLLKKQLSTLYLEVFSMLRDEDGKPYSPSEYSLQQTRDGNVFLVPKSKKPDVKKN
Method in brief: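 HaCaT-ARE-Luc keratinocytes in DMEM with 10% FBS, 37 °C, 5% CO2, exposed to compounds for 6 h. Cells then washed with PBS and lysed (Tris-phosphate pH 7.8, MgCl2, DTT, Triton X-100, glycerol, 15 min RT). Luciferase RLU read on the supernatant and EC50 derived. Mean of at least five independent experiments.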

[2] = biological target: Signal transducer and activator of transcription 3 (Homo sapiens, UniProt P40763); assay: Inhibition of IFN-gamma stimulated STAT3 (unknown origin) expressed in human HeLa cells after 6 hrs by luciferase reporter gene assay
Method in brief: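 HeLa-STAT3-Luc cells stimulated with γIFN (20 IU/mL) with or without compounds for 6 h. PBS-washed cells lysed 15 min at room temperature and luciferase RLU measured. Values expressed as percent inhibition of IFN-γ-induced activity (taken as 100%). Mean of at least five independent experiments.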

Chain of Signal transducer and activator of transcription 3 (P40763 whole entry): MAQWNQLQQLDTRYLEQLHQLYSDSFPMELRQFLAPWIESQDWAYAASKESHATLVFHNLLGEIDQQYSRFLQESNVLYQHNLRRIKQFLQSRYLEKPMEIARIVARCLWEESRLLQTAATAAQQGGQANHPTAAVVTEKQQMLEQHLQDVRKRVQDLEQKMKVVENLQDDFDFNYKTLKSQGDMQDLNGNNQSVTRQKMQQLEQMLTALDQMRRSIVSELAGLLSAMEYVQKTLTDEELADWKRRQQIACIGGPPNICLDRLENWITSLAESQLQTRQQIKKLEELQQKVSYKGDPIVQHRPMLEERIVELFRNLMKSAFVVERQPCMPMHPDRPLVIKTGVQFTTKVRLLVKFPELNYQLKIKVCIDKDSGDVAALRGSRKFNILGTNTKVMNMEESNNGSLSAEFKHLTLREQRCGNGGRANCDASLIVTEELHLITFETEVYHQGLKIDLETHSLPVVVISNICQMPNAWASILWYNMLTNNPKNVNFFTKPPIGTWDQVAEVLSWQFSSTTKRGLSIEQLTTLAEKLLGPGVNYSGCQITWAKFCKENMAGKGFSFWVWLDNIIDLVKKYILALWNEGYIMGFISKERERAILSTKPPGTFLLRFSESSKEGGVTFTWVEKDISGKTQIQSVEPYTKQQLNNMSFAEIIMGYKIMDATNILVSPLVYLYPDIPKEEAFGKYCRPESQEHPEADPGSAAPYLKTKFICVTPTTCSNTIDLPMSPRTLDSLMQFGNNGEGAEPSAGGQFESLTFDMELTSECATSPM

SMILES: COC(=O)[C@]12CCC(C)(C)C[C@H]1C1=CC[C@@H]3[C@@]4(C)CC(C#N)=C(O)C(C)(C)[C@@H]4CC[C@@]3(C)[C@]1(C)CC2
- EC50 [1]: > 25 µM
- IC50 [2]: > 25 µM

SMILES: COC(=O)[C@]12CCC(C)(C)C[C@H]1C1=CC[C@@H]3[C@@]4(C)C=C(c5ccc(C#N)cc5)C(=O)C(C)(C)[C@@H]4CC[C@@]3(C)[C@]1(C)CC2
- EC50 [1]: > 25 µM
- IC50 [2]: > 25 µM

SMILES: COC(=O)[C@]12CCC(C)(C)C[C@H]1C1=CC[C@@H]3[C@@]4(C)CCC(=O)C(C)(C)[C@@H]4CC[C@@]3(C)[C@]1(C)CC2
- EC50 [1]: > 25 µM
- IC50 [2]: > 25 µM

SMILES: COC(=O)[C@]12CCC(C)(C)C[C@H]1C1=CC[C@@H]3[C@@]4(C)C=C(C#Cc5ccccc5)C(=O)C(C)(C)[C@@H]4CC[C@@]3(C)[C@]1(C)CC2
- EC50 [1]: > 25 µM
- IC50 [2]: > 25 µM

SMILES: COC(=O)[C@]12CCC(C)(C)C[C@H]1C1=CC[C@@H]3[C@@]4(C)Cc5cnoc5C(C)(C)[C@@H]4CC[C@@]3(C)[C@]1(C)CC2
- EC50 [1]: > 25 µM
- IC50 [2]: > 25 µM

SMILES: COC(=O)[C@]12CCC(C)(C)C[C@H]1C1=CC[C@@H]3[C@@]4(C)CC(C=O)=C(O)C(C)(C)[C@@H]4CC[C@@]3(C)[C@]1(C)CC2
- EC50 [1]: > 25 µM
- IC50 [2]: > 25 µM

SMILES: COC(=O)[C@]12CCC(C)(C)C[C@H]1[C@H]1C(=O)C=C3[C@@]4(C)C=C(C#N)C(=O)C(C)(C)[C@@H]4CC[C@@]3(C)[C@]1(C)CC2 [CDDO-Me, 2]
- EC50 [1]: 0.06 µM

SMILES: CC1(C)CC[C@]2(C(=O)O)CC[C@]3(C)C(=CC[C@@H]4[C@@]5(C)CC[C@H](O)C(C)(C)[C@@H]5CC[C@]43C)[C@@H]2C1 [Oleanolic acid (OA)(Compound 1)]
- IC50 [2]: > 50 µM

Next, values leading:

- EC50 [1]: > 25 µM
- IC50 [2]: > 25 µM
SMILES: COC(=O)[C@]12CCC(C)(C)C[C@H]1C1=CC[C@@H]3[C@@]4(C)C=C(I)C(=O)C(C)(C)[C@@H]4CC[C@@]3(C)[C@]1(C)CC2

- EC50 [1]: 11.5 µM
- IC50 [2]: > 25 µM
SMILES: COC(=O)[C@]12CCC(C)(C)C[C@H]1C1=CC[C@@H]3[C@@]4(C)C=C(Br)C(=O)C(C)(C)[C@@H]4CC[C@@]3(C)[C@]1(C)CC2

- EC50 [1]: > 25 µM
- IC50 [2]: > 25 µM
SMILES: COC(=O)[C@]12CCC(C)(C)C[C@H]1C1=CC[C@@H]3[C@@]4(C)C=C(c5ccccc5)C(=O)C(C)(C)[C@@H]4CC[C@@]3(C)[C@]1(C)CC2

- EC50 [1]: > 25 µM
- IC50 [2]: > 25 µM
SMILES: COC(=O)C1=C[C@]2(C)[C@H]3CC=C4[C@@H]5CC(C)(C)CC[C@]5(C(=O)OC)CC[C@@]4(C)[C@]3(C)CC[C@H]2C(C)(C)C1=O

- EC50 [1]: > 25 µM
- IC50 [2]: > 25 µM
SMILES: COC(=O)[C@]12CCC(C)(C)C[C@H]1C1=CC[C@@H]3[C@@]4(C)C=C(OC(C)=O)C(=O)C(C)(C)[C@@H]4CC[C@@]3(C)[C@]1(C)CC2

- EC50 [1]: > 25 µM
- IC50 [2]: > 25 µM
SMILES: COC(=O)[C@]12CCC(C)(C)C[C@H]1C1=CC[C@@H]3[C@@]4(C)C=CC(=O)C(C)(C)[C@@H]4CC[C@@]3(C)[C@]1(C)CC2

- EC50 [1]: > 25 µM
- IC50 [2]: > 25 µM
SMILES: CCOC(=O)/C=C/C1=C[C@]2(C)[C@H]3CC=C4[C@@H]5CC(C)(C)CC[C@]5(C(=O)OC)CC[C@@]4(C)[C@]3(C)CC[C@H]2C(C)(C)C1=O

- EC50 [1]: 2.45 µM
- IC50 [2]: 25.7 µM
SMILES: COC(=O)[C@]12CCC(C)(C)C[C@H]1C1=CC[C@@H]3[C@@]4(C)C=C(C(=O)O)C(=O)C(C)(C)[C@@H]4CC[C@@]3(C)[C@]1(C)CC2

- EC50 [1]: 1.1 µM
SMILES: COC(=O)[C@]12CCC(C)(C)C[C@H]1C1=CC[C@@H]3[C@@]4(C)C=C(C#N)C(=O)C(C)(C)[C@@H]4CC[C@@]3(C)[C@]1(C)CC2

- EC50 [1]: > 25 µM
- IC50 [2]: > 25 µM
SMILES: COC(=O)[C@]12CCC(C)(C)C[C@H]1C1=CC[C@@H]3[C@@]4(C)C=C(c5ccc(OC)cc5)C(=O)C(C)(C)[C@@H]4CC[C@@]3(C)[C@]1(C)CC2
